# In ChEMBL document CHEMBL3864121, “Development of ebsulfur analogues as potent antibacterials against methicillin-resistant Staphylococcus aureus” (Bioorg Med Chem, 2016):
# Test system: Staphylococcus aureus
# Assay: Antibacterial activity against methicillin-sensitive Staphylococcus aureus ATCC 6538 measured after overnight incubation by broth double-dilution method
# Assay type: functional
# Conditions: not given
# In short: (§1)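 MIC by broth double-dilution in liquid Mueller-Hinton medium. Values are reported in µg/mL.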
row,SMILES,MIC
1,O=c1c2ccccc2sn1-c1cccc2ccccc12,> 125 µg/mL
2,O=c1c2ccccc2sn1C1CCCC1,7.8 µg/mL

# Test system: Staphylococcus aureus
# Assay: Antibacterial activity against methicillin-sensitive Staphylococcus aureus ATCC 25923 measured after overnight incubation by broth double-dilution method
# Assay type: functional
# Conditions: not given
# In short: as §1
row,SMILES,MIC
1,O=c1c2ccccc2sn1-c1cccc2ccccc12,2 µg/mL

# Test system: Staphylococcus aureus
# Assay: Antibacterial activity against methicillin-sensitive Staphylococcus aureus ATCC 29213 measured after overnight incubation by broth double-dilution method
# Assay type: functional
# Conditions: not given
# In short: as §1
row,SMILES,MIC
1,O=c1c2ccccc2sn1-c1cccc2ccccc12,0.5 µg/mL
2,O=c1c2ccccc2sn1C1CCCC1,2 µg/mL

# Test system: Staphylococcus aureus
# Assay: Antibacterial activity against methicillin-resistant Staphylococcus aureus ATCC 33591 measured after overnight incubation by broth double-dilution method
# Assay type: functional
# Conditions: not given
# In short: as §1
row,SMILES,MIC
1,O=c1c2ccccc2sn1-c1cccc2ccccc12,0.5 µg/mL

# Test system: Staphylococcus aureus
# Assay: Antibacterial activity against methicillin-resistant Staphylococcus aureus 1 measured after overnight incubation by broth double-dilution method
# Assay type: functional
# Conditions: not given
# In short: as §1
row,SMILES,MIC
1,O=c1c2ccccc2sn1-c1cccc2ccccc12,1 µg/mL
2,O=c1c2ccccc2sn1C1CCCC1,2 µg/mL

# Test system: Staphylococcus aureus
# Assay: Antibacterial activity against methicillin-resistant Staphylococcus aureus 2 measured after overnight incubation by broth double-dilution method
# Assay type: functional
# Conditions: not given
# In short: as §1
row,SMILES,MIC
1,O=c1c2ccccc2sn1-c1cccc2ccccc12,0.5 µg/mL

# Test system: Staphylococcus aureus
# Assay: Antibacterial activity against methicillin-resistant Staphylococcus aureus BRS3 measured after overnight incubation by broth double-dilution method
# Assay type: functional
# Conditions: not given
# In short: as §1
row,SMILES,MIC
1,O=c1c2ccccc2sn1-c1cccc2ccccc12,2 µg/mL

# Test system: Staphylococcus aureus
# Assay: Antibacterial activity against methicillin-resistant Staphylococcus aureus C1 measured after overnight incubation by broth double-dilution method
# Assay type: functional
# Conditions: not given
# In short: as §1
row,SMILES,MIC
1,O=c1c2ccccc2sn1-c1cccc2ccccc12,2 µg/mL
2,O=c1c2ccccc2sn1C1CCCC1,3.9 µg/mL

# Test system: Staphylococcus aureus
# Assay: Antibacterial activity against methicillin-resistant Staphylococcus aureus C2 measured after overnight incubation by broth double-dilution method
# Assay type: functional
# Conditions: not given
# In short: as §1
row,SMILES,MIC
1,O=c1c2ccccc2sn1-c1cccc2ccccc12,0.5 µg/mL

# Test system: Staphylococcus aureus
# Assay: Antibacterial activity against methicillin-resistant Staphylococcus aureus C7 measured after overnight incubation by broth double-dilution method
# Assay type: functional
# Conditions: not given
# In short: as §1
row,SMILES,MIC
1,O=c1c2ccccc2sn1-c1cccc2ccccc12,1 µg/mL

# Test system: Staphylococcus aureus
# Assay: Antibacterial activity against methicillin-resistant Staphylococcus aureus C14 measured after overnight incubation by broth double-dilution method
# Assay type: functional
# Conditions: not given
# In short: as §1
row,SMILES,MIC
1,O=c1c2ccccc2sn1-c1cccc2ccccc12,2 µg/mL
2,O=c1c2ccccc2sn1C1CCCC1,3.9 µg/mL

# Test system: Staphylococcus aureus
# Assay: Antibacterial activity against methicillin-resistant Staphylococcus aureus C16 measured after overnight incubation by broth double-dilution method
# Assay type: functional
# Conditions: not given
# In short: as §1
row,SMILES,MIC
1,O=c1c2ccccc2sn1-c1cccc2ccccc12,15.6 µg/mL

# Test system: Staphylococcus aureus
# Assay: Antibacterial activity against methicillin-resistant Staphylococcus aureus C19 measured after overnight incubation by broth double-dilution method
# Assay type: functional
# Conditions: not given
# In short: as §1
row,SMILES,MIC
1,O=c1c2ccccc2sn1-c1cccc2ccccc12,0.5 µg/mL

# Test system: Staphylococcus aureus
# Assay: Antibacterial activity against methicillin-resistant Staphylococcus aureus G1 measured after overnight incubation by broth double-dilution method
# Assay type: functional
# Conditions: not given
# In short: as §1
row,SMILES,MIC
1,O=c1c2ccccc2sn1-c1cccc2ccccc12,2 µg/mL
2,O=c1c2ccccc2sn1C1CCCC1,2 µg/mL

# Test system: Staphylococcus aureus
# Assay: Antibacterial activity against methicillin-resistant Staphylococcus aureus G6 measured after overnight incubation by broth double-dilution method
# Assay type: functional
# Conditions: not given
# In short: as §1
row,SMILES,MIC
1,O=c1c2ccccc2sn1-c1cccc2ccccc12,0.5 µg/mL

# Test system: Staphylococcus aureus
# Assay: Antibacterial activity against methicillin-resistant Staphylococcus aureus G12 measured after overnight incubation by broth double-dilution method
# Assay type: functional
# Conditions: not given
# In short: as §1
row,SMILES,MIC
1,O=c1c2ccccc2sn1-c1cccc2ccccc12,0.5 µg/mL
2,O=c1c2ccccc2sn1C1CCCC1,3.9 µg/mL

# Test system: Staphylococcus aureus
# Assay: Antibacterial activity against methicillin-resistant Staphylococcus aureus G14 measured after overnight incubation by broth double-dilution method
# Assay type: functional
# Conditions: not given
# In short: as §1
row,SMILES,MIC
1,O=c1c2ccccc2sn1-c1cccc2ccccc12,2 µg/mL

# Test system: Staphylococcus aureus
# Assay: Antibacterial activity against methicillin-resistant Staphylococcus aureus NRS4 measured after overnight incubation by broth double-dilution method
# Assay type: functional
# Conditions: not given
# In short: as §1
row,SMILES,MIC
1,O=c1c2ccccc2sn1-c1cccc2ccccc12,2 µg/mL

# Test system: Staphylococcus aureus
# Assay: Antibacterial activity against methicillin-resistant Staphylococcus aureus NRS51 measured after overnight incubation by broth double-dilution method
# Assay type: functional
# Conditions: not given
# In short: as §1
row,SMILES,MIC
1,O=c1c2ccccc2sn1-c1cccc2ccccc12,1 µg/mL

# Test system: Staphylococcus aureus
# Assay: Antibacterial activity against methicillin-resistant Staphylococcus aureus NRS77 measured after overnight incubation by broth double-dilution method
# Assay type: functional
# Conditions: not given
# In short: as §1
row,SMILES,MIC
1,O=c1c2ccccc2sn1-c1cccc2ccccc12,2 µg/mL

# Test system: Staphylococcus aureus
# Assay: Antibacterial activity against methicillin-resistant Staphylococcus aureus S14 measured after overnight incubation by broth double-dilution method
# Assay type: functional
# Conditions: not given
# In short: as §1
row,SMILES,MIC
1,O=c1c2ccccc2sn1-c1cccc2ccccc12,≤ 0.25 µg/mL
2,O=c1c2ccccc2sn1C1CCCC1,0.5 µg/mL

# Test system: Staphylococcus aureus
# Assay: Antibacterial activity against methicillin-resistant Staphylococcus aureus S17 measured after overnight incubation by broth double-dilution method
# Assay type: functional
# Conditions: not given
# In short: as §1
row,SMILES,MIC
1,O=c1c2ccccc2sn1-c1cccc2ccccc12,1 µg/mL

# Test system: Staphylococcus aureus
# Assay: Antibacterial activity against methicillin-resistant Staphylococcus aureus S22 measured after overnight incubation by broth double-dilution method
# Assay type: functional
# Conditions: not given
# In short: as §1
row,SMILES,MIC
1,O=c1c2ccccc2sn1-c1cccc2ccccc12,1 µg/mL
2,O=c1c2ccccc2sn1C1CCCC1,7.8 µg/mL

# Test system: Staphylococcus aureus
# Assay: Antibacterial activity against methicillin-resistant Staphylococcus aureus S24 measured after overnight incubation by broth double-dilution method
# Assay type: functional
# Conditions: not given
# In short: as §1
row,SMILES,MIC
1,O=c1c2ccccc2sn1-c1cccc2ccccc12,0.5 µg/mL

# Test system: Staphylococcus aureus
# Assay: Antibacterial activity against methicillin-resistant Staphylococcus aureus USA100 measured after overnight incubation by broth double-dilution method
# Assay type: functional
# Conditions: not given
# In short: as §1
row,SMILES,MIC
1,O=c1c2ccccc2sn1-c1cccc2ccccc12,0.5 µg/mL

# Test system: Staphylococcus aureus
# Assay: Antibacterial activity against methicillin-resistant Staphylococcus aureus USA200 measured after overnight incubation by broth double-dilution method
# Assay type: functional
# Conditions: not given
# In short: as §1
row,SMILES,MIC
1,O=c1c2ccccc2sn1-c1cccc2ccccc12,2 µg/mL

# Test system: Staphylococcus aureus
# Assay: Antibacterial activity against methicillin-resistant Staphylococcus aureus USA300 measured after overnight incubation by broth double-dilution method
# Assay type: functional
# Conditions: not given
# In short: as §1
row,SMILES,MIC
1,O=c1c2ccccc2sn1-c1cccc2ccccc12,2 µg/mL

# Test system: Staphylococcus aureus
# Assay: Antibacterial activity against methicillin-resistant Staphylococcus aureus USA600 measured after overnight incubation by broth double-dilution method
# Assay type: functional
# Conditions: not given
# In short: as §1
row,SMILES,MIC
1,O=c1c2ccccc2sn1-c1cccc2ccccc12,2 µg/mL
2,O=c1c2ccccc2sn1C1CCCC1,7.8 µg/mL

# Test system: Staphylococcus epidermidis
# Assay: Antibacterial activity against Staphylococcus epidermidis ATCC 35984 measured after overnight incubation by broth double-dilution method
# Assay type: functional
# Conditions: RP62A
# In short: (§2)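 MIC by broth double-dilution in Mueller-Hinton medium. Re-testing at the time-kill inoculum used 1×10^6 CFU/mL.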
row,SMILES,MIC
1,O=c1c2ccccc2sn1-c1cccc2ccccc12,0.25 µg/mL
2,O=c1c2ccccc2sn1C1CCCC1,2 µg/mL

# Test system: Enterococcus faecalis
# Assay: Antibacterial activity against Enterococcus faecalis ATCC 29212 measured after overnight incubation by broth double-dilution method
# Assay type: functional
# Conditions: not given
# In short: as §2
row,SMILES,MIC
1,O=c1c2ccccc2sn1-c1cccc2ccccc12,> 125 µg/mL
2,O=c1c2ccccc2sn1C1CCCC1,> 125 µg/mL

# Test system: Enterococcus faecalis
# Assay: Antibacterial activity against Enterococcus faecalis ATCC 49533 measured after overnight incubation by broth double-dilution method
# Assay type: functional
# Conditions: not given
# In short: as §2
row,SMILES,MIC
1,O=c1c2ccccc2sn1-c1cccc2ccccc12,> 125 µg/mL
2,O=c1c2ccccc2sn1C1CCCC1,> 125 µg/mL

# Test system: Enterococcus faecium
# Assay: Antibacterial activity against Enterococcus faecium BM4105-RF measured after overnight incubation by broth double-dilution method
# Assay type: functional
# Conditions: not given
# In short: as §1
row,SMILES,MIC
1,O=c1c2ccccc2sn1-c1cccc2ccccc12,> 125 µg/mL
2,O=c1c2ccccc2sn1C1CCCC1,> 125 µg/mL

# Test system: Enterococcus
# Assay: Antibacterial activity against Vancomycin-resistant Enterococcus measured after overnight incubation by broth double-dilution method
# Assay type: functional
# Conditions: not given
# In short: as §1
row,SMILES,MIC
1,O=c1c2ccccc2sn1-c1cccc2ccccc12,0.5 µg/mL
2,O=c1c2ccccc2sn1C1CCCC1,2 µg/mL

# Test system: Listeria monocytogenes
# Assay: Antibacterial activity against Listeria monocytogenes ATCC 19115 measured after overnight incubation by broth double-dilution method
# Assay type: functional
# Conditions: not given
# In short: as §2
row,SMILES,MIC
1,O=c1c2ccccc2sn1-c1cccc2ccccc12,2 µg/mL

# Test system: Mycolicibacterium smegmatis
# Assay: Antibacterial activity against Mycobacterium smegmatis MC2-155 measured after overnight incubation by broth double-dilution method
# Assay type: functional
# Conditions: str. MC2 155
# In short: as §1
row,SMILES,MIC
1,O=c1c2ccccc2sn1-c1cccc2ccccc12,1 µg/mL
2,O=c1c2ccccc2sn1C1CCCC1,2 µg/mL

# Test system: not listed separately
# Assay: Cytotoxicity against HEK293 cells assessed as cell death up to 10 ug/ml measured after 24 hrs by resazurin dye-based fluorescence analysis relative to untreated control
# Assay type: toxicity
# Conditions: human, hek293, 24 h
row,SMILES,Activity
1,O=c1c2ccccc2sn1-c1cccc2ccccc12,> 20%

# Test system: not listed separately
# Assay: Cytotoxicity against HEK293 cells assessed as cell death at […] measured after 24 hrs by resazurin dye-based fluorescence analysis relative to untreated control
# Assay type: toxicity
# Conditions: human, hek293, 24 h
row,SMILES,Activity
1,O=c1c2ccccc2sn1C1CCCC1,> 20%
